This passage reports GI50, IC50 and inhibition results from ChEMBL document CHEMBL1140247, “The identification, synthesis, protein crystal structure and in vitro biochemical evaluation of a new 3,4-diarylpyrazole class of Hsp90 inhibitors” (Bioorg Med Chem Lett, 2005).

“And” between values parts separate entries of the source, which are not always exact repeats. Identical values can stand only once. Bounds are passed on as bounds.

Format in all cases: functional
One assay deals with HCT-116. The experiment in a line: Inhibition of HCT116 human colon cancer cell proliferation. Put shortly: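 HCT116 colon cancer cells; growth inhibition measured by sulforhodamine B (SRB) assay; GI50 derived.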
The target of assay [1] is ATP-dependent molecular chaperone HSP82 (Saccharomyces cerevisiae S288c, UniProt P02829). Put plainly: Inhibition of yeast Hsp90 ATPase activity. The method in brief:
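Yeast Hsp90 ATPase activity assay. Original conditions were 1 mM ATP substrate, incubated 3 h at 37 °C. Later optimised conditions used lower ATP and enzyme concentrations, with overnight incubation at 37 °C. IC50 values derived.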

Assay [2] deals with ATP-dependent molecular chaperone HSP82 (Saccharomyces cerevisiae S288c) (UniProt P02829). The experiment in a line: Inhibition of yeast Hsp90 ATPase activity at 40 uM.
Chain of ATP-dependent molecular chaperone HSP82 (Saccharomyces cerevisiae S288c) (P02829 whole entry, looked up): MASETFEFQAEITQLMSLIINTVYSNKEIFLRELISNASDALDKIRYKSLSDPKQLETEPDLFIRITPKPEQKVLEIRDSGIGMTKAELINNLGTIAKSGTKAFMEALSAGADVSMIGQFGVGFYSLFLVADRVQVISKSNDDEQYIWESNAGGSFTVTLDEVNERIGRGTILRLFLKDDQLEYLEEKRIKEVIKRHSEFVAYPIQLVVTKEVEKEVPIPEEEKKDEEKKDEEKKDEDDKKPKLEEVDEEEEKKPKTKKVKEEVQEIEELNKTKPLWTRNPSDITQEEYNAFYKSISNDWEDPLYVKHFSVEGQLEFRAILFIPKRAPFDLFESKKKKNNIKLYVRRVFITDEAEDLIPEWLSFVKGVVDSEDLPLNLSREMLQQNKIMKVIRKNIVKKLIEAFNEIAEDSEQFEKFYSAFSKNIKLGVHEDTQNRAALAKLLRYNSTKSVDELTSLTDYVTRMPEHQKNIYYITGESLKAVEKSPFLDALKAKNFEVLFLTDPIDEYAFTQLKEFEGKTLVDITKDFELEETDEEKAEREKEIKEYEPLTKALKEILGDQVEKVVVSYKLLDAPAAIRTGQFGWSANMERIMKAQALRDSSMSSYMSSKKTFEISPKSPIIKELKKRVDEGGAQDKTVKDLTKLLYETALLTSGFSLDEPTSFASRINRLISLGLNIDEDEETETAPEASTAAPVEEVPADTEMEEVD

Chain of ATP-dependent molecular chaperone HSP82 (P02829 whole entry): as the sequence (P02829 whole entry, looked up) above

In the assay on HCT-116, `COc1ccc(-c2c[nH]nc2-c2cc(Cl)c(O)cc2O)cc1OC` had a concentration for 50% growth inhibition (GI50) of 13 µM. This molecule returned a 50% inhibitory concentration (IC50) in assay [1] of 2.4 µM.

`N#CCCCOc1ccc(-c2cn[nH]c2-c2cc(Cl)c(O)cc2O)cc1`: it took 6.8 µM to inhibit growth in the assay with HCT-116 by half (GI50). In assay [1], the half-maximal inhibitory concentration (IC50) is less than 1 µM.

As to `Oc1cc(O)c(-c2n[nH]cc2-c2ccc(-c3ccc(F)cc3)cc2)cc1Cl`, in the assay on HCT-116, growth was halved (GI50) at 11 µM. For the same molecule, in assay [1], 1.55 µM corresponded to half-maximal inhibition (IC50).

In assay [1], `Cc1[nH]nc(-c2cc(Cl)ccc2O)c1-c1ccc2c(c1)OCCO2` showed a half-maximal inhibitory concentration (IC50) of 25.5 µM.

The molecule `CCC(C)c1cc(-c2[nH]ncc2-c2ccccc2)c(O)cc1OC` (stereo not given) showed an inhibition in assay [2] of 10%.

Take `CCc1cc(-c2n[nH]c(C)c2-c2ccc3c(c2)OCCO3)c(O)cc1O`: in assay [1], the IC50 was 8.9 µM and 7.1 µM.

In the case of `Cc1n[nH]c(-c2ccc(O)c(Cl)c2)c1-c1ccc2c(c1)OCCO2`, the concentration for half-maximal inhibition (IC50) in assay [1] was greater than 100 µM.

The molecule `C=CCNC1=C2CC(C)C[C@H](OC)C(O)C(C)/C=C(\C)[C@H](OC(N)=O)[C@@H](OC)/C=C\C=C(/C)C(=O)NC(=CC1=O)C2=O` (single isomer, unassigned) [TANESPIMYCIN] returned a concentration for 50% growth inhibition (GI50) with HCT-116 of 0.021 µM. The molecule further gave an inhibition in assay [2] of 80%.

Molecule `COc1ccc(-c2c[nH]nc2-c2cc(C(C)C)c(OC)cc2O)cc1` gave an inhibition in assay [2] of 13%.

`CC(C)c1cc(-c2[nH]ncc2-c2nc3ccccc3s2)c(O)cc1O`: the inhibition in assay [2] was found to be 15%.

In the assay on HCT-116, `COC1=C2CC(C)C[C@H](OC)C(O)C(C)/C=C(\C)[C@H](OC(N)=O)[C@@H](OC)/C=C\C=C(/C)C(=O)NC(=CC1=O)C2=O` (single isomer, unassigned) [GELDANAMYCIN] displayed a GI50 of 0.067 µM. Further, the inhibition in assay [2] came to 90%.

`CCc1cc(-c2[nH]nc(C)c2-c2ccc3c(c2)OCCO3)c(O)cc1O`: growth with HCT-116 was halved (GI50) at 4.1 µM. This molecule gave an inhibition in assay [2] of 79%.

In the case of `Oc1cc(O)c(-c2n[nH]cc2-c2ccc3c(c2)OCCO3)cc1Cl`, the GI50 in the assay on HCT-116 amounted to 23 µM. Further, 1.6 µM corresponded to half-maximal inhibition in assay [1] (IC50).

`COc1ccc(-c2cn(C)nc2-c2cc(Cl)c(O)cc2O)cc1OC` yielded an IC50 in assay [1] greater than 100 µM.

For `Cc1n[nH]c(-c2cc(Cl)c(O)cc2O)c1-c1ccccc1`, it took 6.4 µM to inhibit growth in the assay with HCT-116 by half (GI50). Further, in assay [1], the IC50 was 1.65 µM.

On to `Cc1n[nH]c(-c2ccc(O)cc2O)c1Oc1ccc(F)cc1`, for which the inhibition in assay [2] came to 0%.

In the case of `Cc1n[nH]c(-c2cc(Cl)c(O)cc2O)c1-c1ccc(OCCCC#N)cc1`, in the assay with HCT-116, the GI50 came out at 3.6 µM. The same molecule came in with an IC50 in assay [1] of less than 1 µM.

For `Cc1n[nH]c(-c2ccc(O)cc2O)c1-c1ccc2c(c1)OCCO2`, the inhibition in assay [2] was 26%.

For `CCC(C)c1cc(-c2n[nH]cc2-c2ccc3c(c2)OCO3)c(O)cc1O` (stereo not given), the IC50 in assay [1] was 22.3 µM.

In the case of `COc1ccc(-c2[nH]nc(C)c2-c2ccc3c(c2)OCCCO3)c(O)c1`, the inhibition in assay [2] is 25%.

In the assay on HCT-116, `N#CCCCOc1ccccc1-c1cn[nH]c1-c1cc(Cl)c(O)cc1O` came in with a concentration for 50% growth inhibition (GI50) of 31 µM. Besides, the IC50 in assay [1] is 12.8 µM.

Turning to `CCC(C)c1cc(-c2[nH]ncc2-c2ccc3c(c2)OCCO3)c(O)cc1OC` (stereo not given), the inhibition in assay [2] stood at 0%.

As for `Cc1[nH]nc(-c2cc(Cl)c(O)cc2O)c1-c1ccc2c(c1)OCCO2`, it took 4 µM to inhibit growth in the assay on HCT-116 by half (GI50). For the same molecule, the IC50 in assay [1] is less than 1 µM.

In assay [2], `CCC(C)c1cc(-c2[nH]ncc2-c2ccc3c(c2)OCO3)c(O)cc1O` (stereo not given) came in with an inhibition of 64%.

As for `N#CCCCOc1cccc(-c2cn[nH]c2-c2cc(Cl)c(O)cc2O)c1`, growth in the assay with HCT-116 was halved (GI50) at 30 µM. The half-inhibitory concentration (IC50) in assay [1] was found to be 2.4 µM.

For the molecule `COc1cc(O)c(-c2[nH]ncc2-c2ccc3c(c2)OCO3)cc1C(C)C`, the inhibition in assay [2] came to 20%.

Take `CCCc1cc(-c2[nH]nc(C)c2-c2ccc3c(c2)OCCO3)c(O)cc1O`: the concentration for half-maximal inhibition (IC50) in assay [1] came to 46.1 µM. This molecule also displayed an inhibition in assay [2] of 25%.
